Data: ChEMBL document CHEMBL4118144, “Design, Synthesis, and Testing of Potent, Selective Hepsin Inhibitors via Application of an Automated Closed-Loop Optimization Platform” (J Med Chem, 2018)
Calls of active or inactive are those of the source. The rule behind the calls is not given here.

test system: not listed separately; assay: Half life in human liver microsomes at 3 uM preincubated for 5 mins followed by NADPH addition by LC-MS/MS analysis; type: ADME, microsome; details: not given

SMILES | half-life at 3 µM
Cc1ccc(S(=O)(=O)N[C@@H](C(=O)Nc2ccc(C(=N)N)cc2)C2CCCCC2)cc1 | 89 min
Cc1ccc(S(=O)(=O)N[C@@H](C(=O)Nc2ccc(C(=N)N)cc2)c2ccccc2)cc1 | 53 min
N=C(N)c1ccc(NC(=O)[C@H](NS(=O)(=O)c2ccc(F)cc2)C2CCCCC2)cc1 | 16 min

biological target: Urokinase-type plasminogen activator (Homo sapiens, UniProt P00749); assay: Inhibition of recombinant C-terminal His10-tagged human uPA (M1 to L431 residues) expressed in mouse NS0 cells using Z-GGR-AMC as substrate after 15 mins by manual fluorescence assay; details: not given

SMILES | IC50
Cc1ccc(S(=O)(=O)N[C@@H](C(=O)Nc2ccc(C(=N)N)cc2)C2CCCCC2)cc1 | 10 to 1950 µM
Cc1ccc(S(=O)(=O)N[C@@H](C(=O)Nc2ccc(C(=N)N)cc2)c2ccccc2)cc1 | 140 µM
N=C(N)c1ccc(NC(=O)[C@H](NS(=O)(=O)c2ccc(F)cc2)C2CCCCC2)cc1 | 280 µM

test system: HepG2; assay: Cytotoxicity against human HepG2 cells assessed as reduction in cell viability after 48 hrs by CellTiter-Blue/CytoTox-ONE-based assay; details: HepG2, 48 h
Summary of the method: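 Human Hep-G2 cells were exposed to compound at concentrations up to 10 µM. The value is reported as viable-50 (µM), the concentration at which 50% of cells remain viable.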

SMILES | IC50
Cc1ccc(S(=O)(=O)N[C@@H](C(=O)Nc2ccc(C(=N)N)cc2)C2CCCCC2)cc1 | > 10 µM
Cc1ccc(S(=O)(=O)N[C@@H](C(=O)Nc2ccc(C(=N)N)cc2)c2ccccc2)cc1 | > 10 µM
N=C(N)c1ccc(NC(=O)[C@H](NS(=O)(=O)c2ccc(F)cc2)C2CCCCC2)cc1 | > 10 µM

biological target: T1, Serine protease hepsin (Homo sapiens, UniProt P05981); assay: Inhibition of doxycycline induced Hepsin in human MCF10A cells using Boc-QRR-AMC as substrate preincubated for 24 hrs followed by doxycycline induction for 24 hrs and subsequent addition of substrate by fluorescence assay; type: cell-based; details: not given
T1 sequence (P05981 1-162 limits assumed): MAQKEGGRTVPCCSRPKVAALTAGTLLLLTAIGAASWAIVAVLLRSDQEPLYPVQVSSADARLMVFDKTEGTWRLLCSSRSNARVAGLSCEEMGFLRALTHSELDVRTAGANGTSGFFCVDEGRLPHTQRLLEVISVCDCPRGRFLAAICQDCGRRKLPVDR
T1 sequence (P05981 163-417 limits assumed): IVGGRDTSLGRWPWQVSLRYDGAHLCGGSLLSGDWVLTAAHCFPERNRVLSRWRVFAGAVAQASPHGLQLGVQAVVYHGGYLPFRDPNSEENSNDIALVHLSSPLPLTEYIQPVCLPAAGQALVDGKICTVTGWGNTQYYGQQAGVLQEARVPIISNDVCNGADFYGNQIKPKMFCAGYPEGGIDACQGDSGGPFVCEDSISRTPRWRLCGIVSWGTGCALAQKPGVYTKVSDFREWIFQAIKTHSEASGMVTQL

SMILES | IC50
Cc1ccc(S(=O)(=O)N[C@@H](C(=O)Nc2ccc(C(=N)N)cc2)C2CCCCC2)cc1 | 0.99 µM
Cc1ccc(S(=O)(=O)N[C@@H](C(=O)Nc2ccc(C(=N)N)cc2)c2ccccc2)cc1 | 0.1 µM
N=C(N)c1ccc(NC(=O)[C@H](NS(=O)(=O)c2ccc(F)cc2)C2CCCCC2)cc1 | 1.29 µM

biological target: T1, Serine protease hepsin; assay: Inhibition of doxycycline induced Hepsin in human MCF10A cells assessed as prevention in loss of HAI-1 level at 10 uM preincubated for 30 mins followed by doxycycline addition measured after 6 hrs by Immunoblot assay; type: cell-based; details: not given
Summary of the method: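 MCF10A-Indu20-hepsin cells (Dox-inducible hepsin) pretreated 30 min with compound or DMSO, then hepsin induced with 100 ng/mL doxycycline for 6 h; HAI-1 protein scored by immunoblot.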

SMILES | inhibition
Cc1ccc(S(=O)(=O)N[C@@H](C(=O)Nc2ccc(C(=N)N)cc2)C2CCCCC2)cc1 | inactive
Cc1ccc(S(=O)(=O)N[C@@H](C(=O)Nc2ccc(C(=N)N)cc2)c2ccccc2)cc1 | Active
N=C(N)c1ccc(NC(=O)[C@H](NS(=O)(=O)c2ccc(F)cc2)C2CCCCC2)cc1 | inactive

biological target: Prothrombin (Homo sapiens) (UniProt P00734); assay: Inhibition of human thrombin using Z-Gly-Pro-Arg-AMC as substrate at 1 uM after 60 mins by fluorescence spectrophotometric method relative to control; details: not given
Summary of the method: (§1)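 Panel of ten serine proteases; percent inhibition read at compound concentrations of 1 µM and 10 µM, each value the mean of 2 experiments.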

SMILES | inhibition
Cc1ccc(S(=O)(=O)N[C@@H](C(=O)Nc2ccc(C(=N)N)cc2)C2CCCCC2)cc1 | 11%
Cc1ccc(S(=O)(=O)N[C@@H](C(=O)Nc2ccc(C(=N)N)cc2)c2ccccc2)cc1 | < 10%
N=C(N)c1ccc(NC(=O)[C@H](NS(=O)(=O)c2ccc(F)cc2)C2CCCCC2)cc1 | < 10%

biological target: T2, Chymase (Homo sapiens) (UniProt P23946); assay: Inhibition of human chymase using Suc-Ala-Ala-Pro-Phe-AMC as substrate at 10 uM after 120 mins by fluorescence spectrophotometric method relative to control; details: not given; summary of the method: as §1
T2 sequence (whole entry): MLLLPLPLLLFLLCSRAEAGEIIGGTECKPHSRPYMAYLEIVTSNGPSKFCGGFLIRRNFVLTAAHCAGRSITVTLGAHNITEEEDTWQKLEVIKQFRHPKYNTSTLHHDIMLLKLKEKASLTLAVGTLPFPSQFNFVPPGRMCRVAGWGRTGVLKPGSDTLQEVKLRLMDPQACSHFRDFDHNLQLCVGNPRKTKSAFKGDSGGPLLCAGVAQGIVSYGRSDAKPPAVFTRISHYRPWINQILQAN

SMILES | inhibition
Cc1ccc(S(=O)(=O)N[C@@H](C(=O)Nc2ccc(C(=N)N)cc2)C2CCCCC2)cc1 | < 10%
Cc1ccc(S(=O)(=O)N[C@@H](C(=O)Nc2ccc(C(=N)N)cc2)c2ccccc2)cc1 | < 10%
N=C(N)c1ccc(NC(=O)[C@H](NS(=O)(=O)c2ccc(F)cc2)C2CCCCC2)cc1 | < 10%

biological target: Dipeptidyl peptidase 4 (Homo sapiens) (UniProt P27487); assay: Inhibition of recombinant full length human dipeptidyl peptidase 4 using GP-AMC as substrate at 1 uM after 10 mins by fluorescence spectrophotometric method relative to control; details: not given; summary of the method: as §1
Sequence (P27487 whole entry, looked up): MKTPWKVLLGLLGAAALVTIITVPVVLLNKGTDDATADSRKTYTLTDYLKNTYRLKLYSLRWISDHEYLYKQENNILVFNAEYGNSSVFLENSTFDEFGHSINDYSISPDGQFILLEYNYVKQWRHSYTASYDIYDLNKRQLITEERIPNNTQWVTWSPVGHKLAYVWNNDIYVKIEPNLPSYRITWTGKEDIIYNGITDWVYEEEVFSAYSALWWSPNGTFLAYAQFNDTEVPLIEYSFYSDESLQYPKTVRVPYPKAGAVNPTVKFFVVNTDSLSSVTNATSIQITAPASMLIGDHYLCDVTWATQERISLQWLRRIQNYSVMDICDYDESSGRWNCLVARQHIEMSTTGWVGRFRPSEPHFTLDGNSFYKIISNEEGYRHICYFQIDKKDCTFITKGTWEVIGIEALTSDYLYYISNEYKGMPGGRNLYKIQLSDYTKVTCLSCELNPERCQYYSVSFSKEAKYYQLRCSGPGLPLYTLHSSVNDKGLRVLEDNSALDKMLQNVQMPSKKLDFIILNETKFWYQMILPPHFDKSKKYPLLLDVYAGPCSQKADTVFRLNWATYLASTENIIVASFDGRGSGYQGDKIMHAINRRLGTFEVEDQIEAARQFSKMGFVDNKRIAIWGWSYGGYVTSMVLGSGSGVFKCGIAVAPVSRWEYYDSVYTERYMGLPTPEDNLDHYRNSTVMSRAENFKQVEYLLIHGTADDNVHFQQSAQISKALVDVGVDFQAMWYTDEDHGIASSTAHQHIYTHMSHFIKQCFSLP

SMILES | inhibition
Cc1ccc(S(=O)(=O)N[C@@H](C(=O)Nc2ccc(C(=N)N)cc2)C2CCCCC2)cc1 | < 10%
Cc1ccc(S(=O)(=O)N[C@@H](C(=O)Nc2ccc(C(=N)N)cc2)c2ccccc2)cc1 | < 10%
N=C(N)c1ccc(NC(=O)[C@H](NS(=O)(=O)c2ccc(F)cc2)C2CCCCC2)cc1 | < 10%

biological target: Trypsin (Homo sapiens) (UniProt P07477+P07478+P35030); assay: Inhibition of human trypsin using Z-Gly-Pro-Arg-AMC as substrate at 1 uM after 60 mins by fluorescence spectrophotometric method relative to control; type: protein assay; details: not given; summary of the method: as §1

SMILES | inhibition
Cc1ccc(S(=O)(=O)N[C@@H](C(=O)Nc2ccc(C(=N)N)cc2)C2CCCCC2)cc1 | 83%
Cc1ccc(S(=O)(=O)N[C@@H](C(=O)Nc2ccc(C(=N)N)cc2)c2ccccc2)cc1 | 54%
N=C(N)c1ccc(NC(=O)[C@H](NS(=O)(=O)c2ccc(F)cc2)C2CCCCC2)cc1 | 77%

biological target: Plasma kallikrein (Homo sapiens) (UniProt P03952); assay: Inhibition of human plasma kallikrein using H-D-Pro-Phe-Arg-pNA as substrate at 1 uM after 30 mins by spectrophotometric method relative to control; details: not given; summary of the method: as §1
Sequence (P03952 20-390 limits assumed): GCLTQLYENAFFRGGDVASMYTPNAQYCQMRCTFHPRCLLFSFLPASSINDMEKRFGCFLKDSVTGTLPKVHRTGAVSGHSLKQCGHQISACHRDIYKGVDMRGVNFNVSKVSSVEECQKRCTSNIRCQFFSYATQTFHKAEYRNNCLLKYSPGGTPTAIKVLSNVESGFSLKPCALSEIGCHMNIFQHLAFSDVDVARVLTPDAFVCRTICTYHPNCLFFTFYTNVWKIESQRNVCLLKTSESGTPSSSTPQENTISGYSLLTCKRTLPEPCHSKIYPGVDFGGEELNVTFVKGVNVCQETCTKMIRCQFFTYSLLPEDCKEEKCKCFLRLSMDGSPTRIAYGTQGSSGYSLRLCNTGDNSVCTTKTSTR
Sequence (P03952 391-638 limits assumed): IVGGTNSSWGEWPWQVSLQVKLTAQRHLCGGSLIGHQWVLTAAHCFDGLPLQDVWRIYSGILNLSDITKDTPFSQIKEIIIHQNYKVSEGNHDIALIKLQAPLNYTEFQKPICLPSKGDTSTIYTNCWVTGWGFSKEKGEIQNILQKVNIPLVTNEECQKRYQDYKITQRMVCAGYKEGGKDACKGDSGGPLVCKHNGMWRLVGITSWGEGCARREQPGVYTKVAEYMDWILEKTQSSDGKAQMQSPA

SMILES | inhibition
Cc1ccc(S(=O)(=O)N[C@@H](C(=O)Nc2ccc(C(=N)N)cc2)C2CCCCC2)cc1 | < 10%
Cc1ccc(S(=O)(=O)N[C@@H](C(=O)Nc2ccc(C(=N)N)cc2)c2ccccc2)cc1 | 34%
N=C(N)c1ccc(NC(=O)[C@H](NS(=O)(=O)c2ccc(F)cc2)C2CCCCC2)cc1 | 12%

biological target: Plasma kallikrein (Homo sapiens) (UniProt P03952); assay: Inhibition of human plasma kallikrein using H-D-Pro-Phe-Arg-pNA as substrate at 10 uM after 30 mins by spectrophotometric method relative to control; details: not given; summary of the method: as §1

SMILES | inhibition
Cc1ccc(S(=O)(=O)N[C@@H](C(=O)Nc2ccc(C(=N)N)cc2)C2CCCCC2)cc1 | 29%
Cc1ccc(S(=O)(=O)N[C@@H](C(=O)Nc2ccc(C(=N)N)cc2)c2ccccc2)cc1 | 85%
N=C(N)c1ccc(NC(=O)[C@H](NS(=O)(=O)c2ccc(F)cc2)C2CCCCC2)cc1 | 34%

biological target: T3, Neutrophil elastase (Homo sapiens) (UniProt P08246); assay: Inhibition of human ELA2 using N-MeOSuc-Ala-Ala-Pro-Val-pNA as substrate at 1 uM after 60 mins by spectrophotometric method relative to control; details: not given; summary of the method: as §1
T3 sequence (whole entry): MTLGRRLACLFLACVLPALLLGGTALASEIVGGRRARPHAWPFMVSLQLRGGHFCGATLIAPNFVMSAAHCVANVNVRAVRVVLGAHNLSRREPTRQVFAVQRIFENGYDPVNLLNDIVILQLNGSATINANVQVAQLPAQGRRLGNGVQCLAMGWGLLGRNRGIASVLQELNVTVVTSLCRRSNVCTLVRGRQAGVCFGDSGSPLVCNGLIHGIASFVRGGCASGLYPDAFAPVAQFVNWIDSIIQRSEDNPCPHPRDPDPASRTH

SMILES | inhibition
Cc1ccc(S(=O)(=O)N[C@@H](C(=O)Nc2ccc(C(=N)N)cc2)C2CCCCC2)cc1 | < 10%
Cc1ccc(S(=O)(=O)N[C@@H](C(=O)Nc2ccc(C(=N)N)cc2)c2ccccc2)cc1 | < 10%
N=C(N)c1ccc(NC(=O)[C@H](NS(=O)(=O)c2ccc(F)cc2)C2CCCCC2)cc1 | < 10%

biological target: T4, Suppressor of tumorigenicity 14 protein (Homo sapiens) (UniProt Q9Y5Y6); assay: Inhibition of matriptase (unknown origin) using BOC-QAR-AMC as substrate at 1 uM after 15 mins by fluorescence assay relative to control; details: not given; summary of the method: as §1
T4 sequence (whole entry): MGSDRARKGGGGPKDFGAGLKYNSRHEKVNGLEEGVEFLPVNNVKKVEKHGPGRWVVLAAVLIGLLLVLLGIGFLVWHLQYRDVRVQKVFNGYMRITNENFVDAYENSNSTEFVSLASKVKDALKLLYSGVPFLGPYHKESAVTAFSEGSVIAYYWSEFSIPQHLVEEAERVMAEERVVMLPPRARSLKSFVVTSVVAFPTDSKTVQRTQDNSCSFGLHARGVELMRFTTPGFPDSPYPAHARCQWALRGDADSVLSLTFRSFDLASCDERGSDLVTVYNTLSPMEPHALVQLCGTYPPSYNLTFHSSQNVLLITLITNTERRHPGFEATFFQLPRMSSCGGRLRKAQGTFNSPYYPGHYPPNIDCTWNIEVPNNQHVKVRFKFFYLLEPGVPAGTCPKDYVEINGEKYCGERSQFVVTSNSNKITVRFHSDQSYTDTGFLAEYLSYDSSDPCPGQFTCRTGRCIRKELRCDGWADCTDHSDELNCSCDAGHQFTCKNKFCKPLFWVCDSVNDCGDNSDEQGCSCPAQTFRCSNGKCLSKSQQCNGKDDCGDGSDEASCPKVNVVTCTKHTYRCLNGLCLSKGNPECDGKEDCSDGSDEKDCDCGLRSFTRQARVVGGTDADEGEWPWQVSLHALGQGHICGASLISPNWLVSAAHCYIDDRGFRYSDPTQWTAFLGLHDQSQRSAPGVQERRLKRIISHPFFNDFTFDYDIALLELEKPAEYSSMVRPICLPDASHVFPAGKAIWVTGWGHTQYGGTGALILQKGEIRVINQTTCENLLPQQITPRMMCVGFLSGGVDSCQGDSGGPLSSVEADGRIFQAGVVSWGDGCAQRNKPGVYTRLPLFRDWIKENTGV

SMILES | inhibition
Cc1ccc(S(=O)(=O)N[C@@H](C(=O)Nc2ccc(C(=N)N)cc2)C2CCCCC2)cc1 | < 10%
Cc1ccc(S(=O)(=O)N[C@@H](C(=O)Nc2ccc(C(=N)N)cc2)c2ccccc2)cc1 | < 10%
N=C(N)c1ccc(NC(=O)[C@H](NS(=O)(=O)c2ccc(F)cc2)C2CCCCC2)cc1 | < 10%

biological target: T4, Suppressor of tumorigenicity 14 protein (Homo sapiens); assay: Inhibition of matriptase (unknown origin) using BOC-QAR-AMC as substrate at 10 uM after 15 mins by fluorescence assay relative to control; details: not given; summary of the method: as §1

SMILES | inhibition
Cc1ccc(S(=O)(=O)N[C@@H](C(=O)Nc2ccc(C(=N)N)cc2)C2CCCCC2)cc1 | < 10%
Cc1ccc(S(=O)(=O)N[C@@H](C(=O)Nc2ccc(C(=N)N)cc2)c2ccccc2)cc1 | < 10%
N=C(N)c1ccc(NC(=O)[C@H](NS(=O)(=O)c2ccc(F)cc2)C2CCCCC2)cc1 | < 10%
